Screening results: PubChem, Broad Institute
Hits are enriched below; roughly 3% of the tested compounds scored in any of these assays.
PGC1a acetyl inh: modulators of PGC1a acetylation | actives 0.17% (n = 350,000) | inhibition, % at 15.6 µM | U2OS PGC1a acetylation, AlphaScreen anti-acetyl-lysine; with virally co-expressed GCN5 acetyltransferase;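 active means every replicate shows inhibition of at least 40%; inconclusive means mean inhibition at least 40% but some replicate below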;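 further: 0% = neutral control wells and 100% = positive control wells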
SIRT5 block: blocks human SIRT5 desuccinylation of peptide; Purified SirT5, succinyl-peptide AMC, trypsin-coupled fluorescence; Q9NXA8; inhibition, % at 15 µM; AID 652115; actives 1.1% (n = 330,000); in the data active means inhibition above about 15%; inconclusive means no clear call, values can overlap the other calls
Target sequence (Q9NXA8 whole entry, looked up): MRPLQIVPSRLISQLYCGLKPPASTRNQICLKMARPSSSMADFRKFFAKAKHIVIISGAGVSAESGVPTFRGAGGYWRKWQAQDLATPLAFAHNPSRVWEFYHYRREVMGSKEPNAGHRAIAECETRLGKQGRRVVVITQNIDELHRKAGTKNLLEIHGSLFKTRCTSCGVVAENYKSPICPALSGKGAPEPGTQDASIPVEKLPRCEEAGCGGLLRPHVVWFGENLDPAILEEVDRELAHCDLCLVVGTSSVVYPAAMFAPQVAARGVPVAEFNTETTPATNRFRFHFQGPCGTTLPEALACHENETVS
Statin myotox sup: protects C2C12 myotubes from simvastatin toxicity; ATP luminescence, 48 h; scaled: DMSO 0, geranylgeraniol control 100; rescue of ATP level, % at 7.49 µM; actives 0.78% (n = 330,000); AID 602340;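 active means mean ATP rescue above about 67%, or every replicate alone reaching that limit, limit read from the data, passing the limit was not always enough; inconclusive means no clear call, values can overlap the other calls; inactive means mean under the limit and some replicate under it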;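 further: myotubes were challenged with 10 µM simvastatin during compound exposure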
S100A4 inh HTS: blocks human S100A4 binding to myosin IIA peptide | P26447 | S100A4/TAMRA-MyoIIA peptide fluorescence polarization | actives 0.14% (n = 360,000) | inhibition, % at 10.7 µM;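 active means mean inhibition of at least 70% across replicates, with every replicate also reaching that level; inconclusive means mean inhibition reaches 70% but some replicates fall short; inactive means mean inhibition below 70%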
Target sequence (P26447 whole entry, looked up): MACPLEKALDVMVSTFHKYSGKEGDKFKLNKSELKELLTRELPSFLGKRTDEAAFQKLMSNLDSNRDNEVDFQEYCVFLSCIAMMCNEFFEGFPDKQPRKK
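incubation = readout 5 min after mixing, signal stable up to 60 min | system = S100A4 monomer protein | buffer or medium = HEPES pH 7.2 with CaCl2, KCl, NaCl, DTT, Triton | benchmarks = neutral control DMSO, positive control TFP | also added = fluorescent myosin IIA peptide, 5 nM | compound dosing = one concentration per compound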
Ecoli rRNA inh: inhibits bacterial ribosomal RNA function over humanized ribosomes; AID 720706; GFP signal change (wild-type ribosome), % (no concentration beside the values); E. coli WT GFP vs humanized-ribosome RFP mutants, fluorescence, 24 h; active compounds read low; DMSO median 0, no signal -100; actives 1.6% (n = 350,000);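 active means significant combined selectivity score with lowered wild-type GFP, culture density cut under 30%, mutant RFP and density less affected; inactive means any of these conditions unmet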
Cneo AK release: Cryptococcus neoformans lysis via adenylate kinase release. actives 0.2% (n = 360,000). C. neoformans lysis, adenylate kinase release luminescence, 4 h; normalised: neutral wells 0, clomiphene wells 100. lysis activity, % at 15 µM. AID 651654;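 active means mean lysis activity across replicates of at least 80%, whatever share of replicates individually reach that level; inactive means mean lysis activity below 80%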
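Schedule: static 4 h at 37 °C with compound, 1 h detection; system: C. neoformans cells; benchmarks: Clomiphene as positive control; buffer or medium: fresh YPD medium; measure: luminescence rise reflecting yeast cell lysis; measured by: luminescent adenylate kinase detection reagent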
AID977621: growth inhibition of wild-type GFP E. coli, dose response, H69 mutant RFP, cherry-pick. shares compounds with Ecoli rRNA inh. activity change, negative = inhibition at 50 µM. E. coli wild-type GFP strain growth, fluorescence, 24 h. AID 977621. 1,900 tested, under 10 active;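 active means Wild-type ribosome reporter drop at least double the humanized mutant ribosome reporter drop, growth loss under a set limit; inconclusive means no clear call, values can overlap the other calls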;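 further: wild-type GFP and H69 mutant RFP strains grown together 50/50 in each well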
AID977628: E. coli growth inhibition, wild-type GFP versus h24 humanized RFP strain, dose response, h24 mutant RFP vs wild-type GFP, cherry-pick | 1,900 tested, under 10 active | activity change, negative = inhibition at 50 µM | E. coli WT GFP strain growth, fluorescence, 24 h | AID 977628 | shares compounds with Ecoli rRNA inh;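 active means compound lowering the normal-ribosome reporter at least twice as much as the humanized-ribosome reporter, growth loss under a set limit; inconclusive means no clear call, values can overlap the other calls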;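 further: wild-type GFP and h24 humanized RFP strains co-cultured 1 to 1 per well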
Numbers without * were called inactive; ? = inconclusive; . = no result shown.

SMILES	PGC1a acetyl inh	SIRT5 block	Statin myotox sup	S100A4 inh HTS	Ecoli rRNA inh	Cneo AK release	AID977621	AID977628
Brc1ccc(Nc2ncnc3[nH]ncc23)cc1	9	0	.	-11	-20*	0	-12	.
Cc1cc(C(=O)Nc2cccc3c2O[C@H](CN(C)S(=O)(=O)c2cn(C)cn2)[C@H](C)CN([C@H](C)CO)C3=O)n(C)n1	2	-2	-23	8	2	11	.	.
COc1ccc(Oc2ccc(C(F)(F)F)cc2NC(=O)CC(CC(=O)O)c2ccccc2)cc1 (stereo not drawn)	1	1	1	-5	-36*	0	-9	.
C[C@H](CO)N1C[C@H](C)[C@@H](CN(C)Cc2ccc(C(=O)O)cc2)Oc2ccc(NS(=O)(=O)c3ccc(F)cc3)cc2CC1=O	11	-1	.	-9	2	.	.	.
COc1cccc(NC(=O)c2ccc(-c3ccc([N+](=O)[O-])cc3)o2)c1	.	-1	.	-9	-28*	.	-23	.
Cc1ccccc1N1CC(C(=O)N2CCc3ccccc32)CC1=O (stereo not drawn)	.	-3	2	5	0	-3	.	.
COc1ccc(NC(=O)Nc2cccc3c2O[C@@H](CN(C)S(=O)(=O)c2ccc(Cl)cc2)[C@H](C)CN([C@@H](C)CO)C3=O)cc1	1	-3	-45	0	-2	3	-20	.
C(=C/c1nccc2c1[nH]c1ccccc12)/c1ccc2c(c1)OCO2	-18	-3	.	-16	-37*	-1	12	-2.2
O=C1CCCN1CCCNc1ncnc2c1[nH]c1ccc(Cl)cc12	.	-3	-11	1	-23*	-4	-22	.
CCCCCCN1C[C@@H](O)[C@H](n2cc(COC(=O)c3ccccc3)nn2)C[C@@H]1c1ccccc1	-7	12	8	-9	5	5	.	.
O=C(C[C@@H]1CC[C@H](NC(=O)Nc2ccc(C(F)(F)F)cc2)[C@H](CO)O1)NCc1cc(F)cc(F)c1	2	1	23	-3	0	-5	.	.
CC(C)NC(=O)Nc1ccc2c(c1)C(=O)N([C@@H](C)CO)C[C@@H](C)[C@H](CN(C)C(=O)NC1CCCCC1)OCCCC[C@@H](C)O2	-2	5	.	8	1	2	.	.
Cc1nn(-c2cccc(Cl)c2)nc1C(=O)O	.	1	.	6	-16*	.	-10	.
CO[C@H]1CN(C)C(=O)c2ccc(NS(C)(=O)=O)cc2OC[C@H](C)NC[C@@H]1C	.	.	.	.	-1	.	.	.
COC(=O)c1cc2c(c3c4cc(OC)ccc4n(C(=O)c4ccccc4)c13)C(=O)N(Cc1ccco1)C2	.	.	.	-3	-14*	.	0.15	-7.4
CCCC#C/C(CCC)=C1\c2ccccc2C(=O)N1c1ccccc1	.	.	.	-5	-16*	.	-4.9	?
Cc1cc(C)n(CC(O)COc2ccc3ccccc3c2)n1 (stereo not drawn)	-1	.	.	1	-29*	.	-16	.
CCCNC(=O)C1CC(=O)N(c2ccc(OCC)cc2)C1 (stereo not drawn)	9	0	5	1	7	1	.	.
Cc1ccc(Cc2c(-c3ccc(F)cc3)nc3ccc(Cl)cn23)cc1	.	-5	17	-9	-8	-1	.	.
CCNC(=O)C1(C)CCCN(Cc2cccc3ccccc23)C1 (stereo not drawn)	1	-6	-3	0	-23*	-1	.	?
CC(=O)Nc1cccc(OCc2ccc([N+](=O)[O-])cc2)c1	.	0	.	5	-23*	.	-6	-6.6
Cc1ccc(-n2nnnc2CNC(=O)c2ccc([N+](=O)[O-])o2)cc1C	.	2	80*	-5	-20*	.	?	0.065
COC(=O)c1cc2c(c3c4cc(F)ccc4n(S(=O)(=O)c4cccc(C)c4)c13)C(=O)N(Cc1ccco1)C2	.	.	.	-4	-17*	.	-19	-9.8
S=C1SCN(Cc2cccnc2)CN1Cc1cccnc1	-1	-3	.	4	-29*	.	-15	-22
COc1ccc(S(=O)(=O)Nc2ccc3c(c2)C(=O)N([C@H](C)CO)C[C@H](C)[C@@H](CN(C)S(=O)(=O)c2ccc(C)cc2)OCCCC[C@@H](C)O3)cc1	4	13	.	-11	-3	-4	.	.
SMILES	PGC1a acetyl inh	SIRT5 block	Statin myotox sup	S100A4 inh HTS	Ecoli rRNA inh	Cneo AK release	AID977621	AID977628
Cc1ccc(Cl)cc1N1CCN(S(C)(=O)=O)CC1	-4	-1	-33	0	-35*	1	.	?
CN1C(=O)c2cccc3c(S(=O)(=O)NCCc4ccccc4)ccc1c23	-12	-7	-2	-5	-23*	-1	?	.
COc1cc(CC(=O)Nc2nc(C)cs2)cc(OC)c1OC	.	-1	0	-2	-19*	0	3	-3.3
COc1ccc2c3c([nH]c2c1)[C@H](CO)N(C(=O)c1cccnc1)CC31CCN(C(=O)Nc2cccc(F)c2)CC1	.	5	.	9	-4	.	.	.
C[C@@H]1CN([C@@H](C)CO)C(=O)c2cc(NC(=O)Nc3ccc(C(F)(F)F)cc3)ccc2O[C@H]1CN(C)C(=O)Nc1ccc(C(F)(F)F)cc1	-15	8	-65	-35	-7	1	.	.
C[C@@H]1CN([C@H](C)CO)C(=O)c2cccc(NC(=O)C3CCCCC3)c2O[C@@H]1CN(C)C	-5	0	51	-2	3	2	.	.
CCCc1c(C(=O)N/N=C/C(C)=C/c2ccccc2)nnn1-c1nonc1N	-14	0	-14	1	3	-2	.	.
COc1ccc(-c2csc(NC(=O)Cc3cc(OC)c(OC)c(OC)c3)n2)cc1OC	.	-1	0	1	4	7	.	.
Cc1cccc(NS(=O)(=O)c2cc3c(cc2C)NC(=O)CO3)c1	.	-2	13	-2	-18*	0	-1	-9.1
O=C(C[C@@H]1C[C@@H]2c3cc(NC(=O)c4ccc5c(c4)OCO5)ccc3O[C@@H]2[C@H](CO)O1)NCc1ccccn1	-3	1	1	1	-1	12	.	.
Cc1noc(C)c1S(=O)(=O)Nc1ccc2c(c1)C(=O)N([C@@H](C)CO)C[C@@H](C)[C@@H](CN(C)Cc1ccccc1)OCCCC[C@@H](C)O2	4	1	.	2	2	1	.	.
C[C@@H]1CN([C@@H](C)CO)C(=O)Cc2cc(NS(C)(=O)=O)ccc2O[C@@H]1CN(C)Cc1ccncc1	-7	2	2	2	0	0	.	.
COc1ccccc1NC(=O)CNC(c1ccccc1)c1ccccc1	.	-2	9	4	-8	-1	.	.
COc1ccc(NC(=O)c2cccc(Oc3ccc([N+](=O)[O-])cc3Cl)c2)cc1	.	0	.	-7	-24*	.	1.8	-2.2
COc1cc(OC)cc(C(=O)NC(C)c2ccc(Br)cc2)c1 (stereo not drawn)	-2	0	17	-2	16	-1	.	.
CC(=O)N1CCOc2ccc(S(=O)(=O)N(C)c3ccc(C)cc3)cc21	-20	-1	4	-3	-21*	6	-13	.
COc1ccccc1CNC(=O)CN1C(=O)NC(c2ccccc2)(c2ccccc2)C1=O	3	-1	6	-11	-16*	.	-0.42	.
c1ccc(CSCc2ccccc2)cc1	-8	1	-2	-2	-25*	0	4.9	0.76
C[C@@H]1CN([C@H](C)CO)S(=O)(=O)c2ccc(C#CC3(O)CCCC3)cc2O[C@H]1CN(C)C(=O)Nc1ccccc1	4	5	-38	-8	-4	-2	.	.
Cc1cccc(-c2cc3nc4c(c(N5CCOCC5)n3n2)CCCC4)c1	-16	-9	-96	49	-33*	-2	-17	?
